Data: ChEMBL document CHEMBL4340532, “Design, synthesis, and biological evaluation of novel 2'-deoxy-2'-fluoro-2'-C-methyl 8-azanebularine derivatives as potent anti-HBV agents” (Bioorg Med Chem Lett, 2019)

Key:
[1] = test system: Hepatitis B virus; assay: (§1) Antiviral activity against lamivudine-resistant Hepatitis B virus harboring L180M/M204V mutant infected in human HepG2.2.15 cells assessed as inhibition of intracellular HBV DNA replication at 40 uM measured on day 3 by FQ-PCR analysis relative to control; type: functional; conditions: HepG2.2.15, 72 h
In short: (§2)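 Lamivudine-resistant cell line transfected with the L180M/M204V mutant, exposed to 10, 20 or 40 µM for 3, 6 or 9 days. Intracellular and extracellular HBV DNA levels measured.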

[2] = test system: Hepatitis B virus; assay: Antiviral activity against Hepatitis B virus infected in human HepG2.2.15 cells assessed as inhibition of extracellular HBV DNA replication at 40 uM measured on day 3 by FQ-PCR analysis relative to control; type: functional; conditions: HepG2.2.15, 72 h
In short: (§3)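 HepG2.2.15 cultures were treated at 10, 20 or 40 µM for 3, 6 and 9 days. Both intracellular and extracellular HBV DNA levels were then determined and compared with untreated cells.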

[3] = test system: Hepatitis B virus; assay: as §1, with “uM supplemented with fresh medium containing compound every 3 days for 9 days” for “uM”, “post-last dose” for “on day 3”; type: functional; in short: as §2
[4] = test system: Hepatitis B virus; assay: as §1, with “20” for “40”, “uM supplemented with fresh medium containing compound every 3 days for 9 days” for “uM”, “post-last dose” for “on day 3”; type: functional; in short: as §2
[5] = test system: HepG2 cells (Homo sapiens); assay: Cytotoxicity against human HepG2 cells at 40 uM supplemented with fresh medium containing compound every 3 days for 9 days measured post-last dose
[6] = test system: Hepatitis B virus; assay: as §1, with “10” for “40”, “uM supplemented with fresh medium containing compound every 3 days for 6 days” for “uM”, “post-last dose” for “on day 3”; type: functional; in short: as §2
[7] = test system: Hepatitis B virus; assay: as §1, with “20” for “40”, “uM supplemented with fresh medium containing compound every 3 days for 6 days” for “uM”, “post-last dose” for “on day 3”; type: functional; in short: as §2
[8] = test system: Hepatitis B virus; assay: Antiviral activity against Hepatitis B virus infected in human HepG2.2.15 cells assessed as inhibition of intracellular HBV DNA replication at 10 uM measured on day 3 by FQ-PCR analysis relative to control; type: functional; conditions: HepG2.2.15, 72 h; in short: as §3
[9] = test system: Hepatitis B virus; assay: Antiviral activity against Hepatitis B virus infected in human HepG2.2.15 cells assessed as inhibition of intracellular HBV DNA replication at 40 uM measured on day 3 by FQ-PCR analysis relative to control; type: functional; conditions: HepG2.2.15, 72 h; in short: as §3
[10] = test system: Hepatitis B virus; assay: (§4) Antiviral activity against Hepatitis B virus infected in human HepG2.2.15 cells assessed as inhibition of extracellular HBV DNA replication at 20 uM supplemented with fresh medium containing compound every 3 days for 9 days measured post-last dose by FQ-PCR analysis relative to control; type: functional; in short: as §3
[11] = test system: Hepatitis B virus; assay: (§5) Antiviral activity against Hepatitis B virus infected in human HepG2.2.15 cells assessed as inhibition of intracellular HBV DNA replication at 10 uM supplemented with fresh medium containing compound every 3 days for 9 days measured post-last dose by FQ-PCR analysis relative to control; type: functional; in short: as §3
[12] = test system: Hepatitis B virus; assay: Antiviral activity against Hepatitis B virus infected in human HepG2.2.15 cells assessed as inhibition of intracellular HBV DNA replication at 20 uM supplemented with fresh medium containing compound every 3 days for 6 days measured post-last dose by FQ-PCR analysis relative to control; type: functional; in short: as §3
[13] = test system: Hepatitis B virus; assay: as §5, with “against lamivudine-resistant” for “against”, “virus harboring L180M/M204V mutant” for “virus”; type: functional; in short: as §2
[14] = test system: Hepatitis B virus; assay: Antiviral activity against lamivudine-resistant Hepatitis B virus harboring L180M/M204V mutant infected in human HepG2.2.15 cells assessed as inhibition of extracellular HBV DNA replication at 40 uM measured on day 3 by FQ-PCR analysis relative to control; type: functional; conditions: HepG2.2.15, 72 h; in short: as §2
[15] = test system: Hepatitis B virus; assay: Antiviral activity against Hepatitis B virus infected in human HepG2.2.15 cells assessed as inhibition of extracellular HBV DNA replication at 20 uM measured on day 3 by FQ-PCR analysis relative to control; type: functional; conditions: HepG2.2.15, 72 h; in short: as §3
[16] = test system: Hepatitis B virus; assay: as §4, with “against lamivudine-resistant” for “against”, “virus harboring L180M/M204V mutant” for “virus”, “10” for “20”, “6” for “9”; type: functional; in short: as §2
[17] = test system: Hepatitis B virus; assay: Antiviral activity against Hepatitis B virus infected in human HepG2.2.15 cells assessed as inhibition of extracellular HBV DNA replication at 10 uM measured on day 3 by FQ-PCR analysis relative to control; type: functional; conditions: HepG2.2.15, 72 h; in short: as §3
[18] = test system: Hepatitis B virus; assay: Antiviral activity against Hepatitis B virus infected in human HepG2.2.15 cells assessed as inhibition of intracellular HBV DNA replication at 10 uM supplemented with fresh medium containing compound every 3 days for 6 days measured post-last dose by FQ-PCR analysis relative to control; type: functional; in short: as §3
[19] = test system: Hepatitis B virus; assay: Antiviral activity against lamivudine-resistant Hepatitis B virus harboring L180M/M204V mutant infected in human HepG2.2.15 cells assessed as inhibition of intracellular HBV DNA replication at 20 uM measured on day 3 by FQ-PCR analysis relative to control; type: functional; conditions: HepG2.2.15, 72 h; in short: as §2
[20] = test system: Hepatitis B virus; assay: Antiviral activity against lamivudine-resistant Hepatitis B virus harboring L180M/M204V mutant infected in human HepG2.2.15 cells assessed as inhibition of extracellular HBV DNA replication at 20 uM measured on day 3 by FQ-PCR analysis relative to control; type: functional; conditions: HepG2.2.15, 72 h; in short: as §2
[21] = Cytotoxicity against human HepG2 cells supplemented with fresh medium containing compound every 3 days for 9 days measured post-last dose by MTT assay; type: cell-based
In short: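 HepG2 cells were exposed to compound for 3 or 9 days and viability was read by MTT assay. CC50 is the concentration causing 50% cytotoxicity. Results are mean ± SD of three experiments.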

With `C[C@@]1(F)[C@H](O)[C@@H](CO)O[C@H]1n1nnc2c(Nc3ccc(Cl)cc3F)ncnc21` the inhibition at 40 µM [1] was 31.3%, the inhibition at 40 µM [2] was 34.7% and the “inhibition (INH)” value [3] was 76.4%. For the same compound, the “inhibition (INH)” value [4] was 65.2%, the “inhibition (INH)” value [5] was 7.7% and the “inhibition (INH)” value [6] was 22.8%. For the same compound, the “inhibition (INH)” value [7] was 41.6%, the inhibition at 10 µM [8] was 14% and the inhibition at 40 µM [9] was 36.8%. The “inhibition (INH)” value [10] was 65%, the “inhibition (INH)” value [11] was 44.2% and the “inhibition (INH)” value [12] was 47%. The “inhibition (INH)” value [13] was 36.6%, the inhibition at 40 µM [14] was 45.2% and the inhibition at 20 µM [15] was 24.5%. For the same compound, the “inhibition (INH)” value [16] was 27.4%, the inhibition at 10 µM [17] was 18.4% and the “inhibition (INH)” value [18] was 31.8%. For the same compound, the inhibition at 20 µM [19] was 17.5%, the inhibition at 20 µM [20] was 35.6% and the CC50 at 216 h [21] was 245 µM.
